The values that follow come from ChEMBL document CHEMBL1221298, “InCl3 mediated one-pot multicomponent synthesis, anti-microbial, antioxidant and anticancer evaluation of 3-pyranyl indole derivatives” (Bioorg Med Chem Lett, 2010).

In brackets after ≈: the same amount, converted by molar mass. Activity calls are given as the source filed them. No cut-off for these calls is given here.

Common to all, as to assay type: functional
In experiment [1] the test system is Radical scavenging activity. Nature of the experiment: Antioxidant activity assessed as DPPH radical scavenging activity at 50 ug/ml. Put shortly: (§1)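 Each test sample was mixed with 1 ml DPPH in methanol, incubated at 37 °C for 30 min, and read spectrophotometrically at 517 nm with a blank reading. Scavenging % was expressed as the absorbance decrease at 517 nm relative to DPPH solution without test sample.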
On the technique in general: Loss of DPPH colour is used to gauge radical scavenging.

Experiment [2] concerns Radical scavenging activity. Nature of the experiment: Antioxidant activity assessed as DPPH radical scavenging activity at 200 ug/ml. The procedure, abridged: as §1
The test system of experiment [3] is Radical scavenging activity. Nature of the experiment: Antioxidant activity assessed as DPPH radical scavenging activity at 100 ug/ml. The procedure, abridged:
as §1

Experiment [4] can be described thus: Antioxidant activity assessed as ABTS radical scavenging activity at 100 ug/ml. The procedure, abridged:
(§2)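 Test samples at 50, 100, 200 and 400 ug/ml were each mixed with 1 ml of freshly prepared ABTS radical cation solution, adjusted to absorbance 0.7–0.9 at 734 nm. Mixtures reacted 2 h in the dark, then absorbance was read at 734 nm against a blank. Scavenging % was taken as the absorbance decrease relative to ABTS solution without test sample.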

Experiment [5] relates to Klebsiella pneumoniae. Nature of the experiment: microbe, parasite or virus in culture. Conditions: ATCC 11298, 24 h, read-out: IZ.
The nature of experiment [6]: Antioxidant activity assessed as ABTS radical scavenging activity at 50 ug/ml. Put shortly:
as §2

Experiment [7] has as its system Staphylococcus aureus. Nature of the experiment: microbe, parasite or virus in culture. Conditions: ATCC 9144, 24 h.
The subject of experiment [8] is Bacillus cereus. Nature of the experiment: microbe, parasite or virus in culture. Conditions: ATCC 11778, 24 h.
Experiment [9] deals with Staphylococcus aureus. Nature of the experiment: microbe, parasite or virus in culture. Conditions: ATCC 9144, 24 h, read-out: IZ.
For experiment [10], the system named is Radical scavenging activity. Nature of the experiment: Antioxidant activity assessed as DPPH radical scavenging activity. The procedure, abridged:
as §1

The subject of experiment [11] is Radical scavenging activity. Nature of the experiment: Antioxidant activity assessed as DPPH radical scavenging activity at 400 ug/ml. Put shortly:
as §1

Experiment [12] can be described thus: Antioxidant activity assessed as ABTS radical scavenging activity at 200 ug/ml. The procedure, abridged: as §2
Experiment [13] has as its system Bacillus cereus. Nature of the experiment: Antimicrobial activity against Bacillus cereus ATCC 11778 at 100 ug/ml after 24 hrs by paper disk diffusion method. Conditions: ATCC 11778, 24 h, read-out: IZ. In general terms: In agar diffusion tests the substance spreads into inoculated agar from a disc or well.
The test system of experiment [14] is Escherichia coli. Nature of the experiment: microbe, parasite or virus in culture. Conditions: ATCC 25922, 24 h, read-out: IZ.
The nature of experiment [15]: Antioxidant activity assessed as ABTS radical scavenging activity. The procedure, abridged: as §2
The nature of experiment [16]: Antioxidant activity assessed as ABTS radical scavenging activity at 400 ug/ml. Put shortly:
as §2

In experiment [17] the test system is Escherichia coli. Nature of the experiment: microbe, parasite or virus in culture. Conditions: ATCC 25922, 24 h.
A further experiment deals with MCF7. Nature of the experiment: Cytotoxicity against human MCF7 cells after 24 hrs by MTT assay. Conditions: MCF7, 24 h. Put shortly:
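Exponentially growing cells plated at 10⁴ cells/well and allowed to attach, then exposed to test compounds or doxorubicin (dissolved in 0.1% DMSO, diluted in medium; range 1–100) for 24 h; controls received medium with 0.1% DMSO. MTT (1 mg/ml) added for 4 h at 37 °C, formazan dissolved in DMSO, absorbance read at 540 nm; % cytotoxicity calculated from blank-corrected absorbances versus control.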
For orientation: Tetrazolium dyes change colour on reduction, which living cells bring about.

Experiment [18] has as its system Klebsiella pneumoniae. Nature of the experiment: microbe, parasite or virus in culture. Conditions: ATCC 11298, 24 h.

As a reminder, the GI50 is the concentration giving 50% growth inhibition. One may read the TGI as the concentration at which net growth stops. Low readings indicate more potent growth arrest, high ones less potent growth arrest.

Turning to `N#CC1=C(N)OC(c2c[nH]c3ccccc23)=C(C#N)C1c1ccc2ccccc2c1` (stereo unspecified), the result in [1], in experiment [2], in experiment [3], in experiment [4], in experiment [6] and in experiment [10] was inactive. The outcome in [11], in [12], in [15] and in experiment [16] was inactive. The zone of inhibition at 100 µg/mL is 15 mm with Klebsiella pneumoniae [5], 14 mm in the experiment on Staphylococcus aureus [9], 15 mm in the experiment with Bacillus cereus [13] and 16 mm in the experiment with Escherichia coli [14]. The MIC in the experiment on Staphylococcus aureus [7] was determined as 32.4 µg/mL (≈ 83.4 µM); in the experiment with Bacillus cereus [8] it was 23.3 µg/mL (≈ 60 µM); against Escherichia coli [17], 29.4 µg/mL (≈ 75.7 µM); against Klebsiella pneumoniae [18] it was 30.5 µg/mL (≈ 78.5 µM). In the experiment on MCF7, this compound returned a GI50 of 15.5 µM. In the experiment with MCF7, the LC50 (concentration killing 50% of cells) came out at 91.5 µM. For the same compound, net growth in the experiment with MCF7 stopped (TGI) at 46.6 µM.
